From ChEMBL document CHEMBL4842338, “System-oriented optimization of multi-target 2,6-diaminopurine derivatives: Easily accessible broad-spectrum antivirals active against flaviviruses, influenza virus and SARS-CoV-2” (Eur J Med Chem, 2021)
pIC50: −log10 of the molar value. The source made the active and inactive calls. The rule behind the calls is not given here.

What was measured:
[1] = test system: Influenza A virus; assay: (§1) Antiviral activity against Influenza A/California/04/2009H1N1 infected in human A549 cells assessed as reduction in viral protein expression at 20 uM treated for 24 hr pdp viral adsorption followed by staining with anti-Flu antibody observed at 24 hrs post infection by In-cell western assay; format: functional, organism-based
[2] = test system: West Nile virus; assay: Antiviral activity against West Nile virus lineage 1 (Italy/2009) infected in pre-seeded Huh-7 cells assessed as inhibition of viral replication incubated for 48 hrs by immunodetection based direct yield reduction assay; format: functional, organism-based; settings: huh-7
[3] = test system: Influenza A virus; assay: (§2) Antiviral activity against Influenza A Puerto Rico/8/34/H1N1 infected in human A549 cells assessed as inhibition of hemagglutinin expression at 20 uM pretreated for 2 hrs followed by infection of fresh cell monolayer of A549 cells with supernatant for 24 hrs by In-cell western assay; format: functional, organism-based; settings: A/Puerto Rico/8/1934(H1N1)
Method in brief: (§3)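 A549 cells infected with PR8 H1N1 and given 20 μM compound: 2 h before infection (PRE), 1 h during adsorption (DUR), or 24 h after adsorption (POST); supernatants used to infect fresh monolayers for 24 h; anti-HA in-cell western; RFU as % of untreated infected; 3 replicates from two experiments.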

[4] = test system: West Nile virus; assay: Antiviral activity against West Nile virus lineage 1 (Italy/2009) infected in pre-seeded Huh-7 cells assessed as inhibition of viral replication incubated for 48 hrs by immunodetection based plaque reduction assay; format: functional, organism-based; settings: Huh-7, 48 h
[5] = Selectivity index, ratio of CC50 for human A549 cells to IC50 for Influenza A Puerto Rico/8/34/H1N1 infected in human A549 cells; format: toxicity, cell-based; settings: read-out: Selectivity Index
Method in brief: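 MDCK or A549 cells (2.5 × 10⁵/well) infected with A/Puerto Rico/8/34 H1N1 for 1 h at 37 °C, then washed. Compound (0.5–20 μM) added in 2% FBS medium for 24 h, with DMSO final ≤0.2%. Virus in supernatants read by hemagglutination. CC₅₀ by MTT (2 × 10⁴ cells/well, same concentrations, 24 h, absorbance 570 nm). SI = CC₅₀/IC₅₀.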

[6] = test system: Influenza A virus; assay: Antiviral activity against Influenza A Puerto Rico/8/34/H1N1 infected in MDCK cells assessed as inhibition of viral replication measured in supernatants of infected cells after 24 hrs by hemagglutination assay; format: functional, organism-based; settings: A/Puerto Rico/8/1934(H1N1)
[7] = biological target: PIK3CA (Phosphatidylinositol 4,5-bisphosphate 3-kinase catalytic subunit alpha isoform) (Homo sapiens, UniProt P42336); assay: Inhibition of human full length PIK3CA assessed as residual activity at 5 uM using PI:PS (1:3) as a substrate incubated for 10 mins by scintillation counting analysis relative to control; settings: full length PIK3CA enzyme, probe PI:PS (1:3), read-out: Activity
Method in brief: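 Radiometric kinase reaction with 10–50 ng enzyme and compound fixed at 5 μM, 10 μL at 30 °C for 10 min. Reactions spotted on filter and counted by scintillation. Residual activity is the mean ± SD of two independent experiments.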

[8] = test system: SARS-CoV-2; assay: Antiviral activity against SARS-COV 2 infected in monkey Vero E6 cells assessed as inhibition of viral replication at MOI of 0.01 and incubated after 2 hrs post infection for 48 hrs by direct yield reduction assay; format: functional, organism-based; settings: Severe acute respiratory syndrome coronavirus 2, Vero C1008
[9] = Selectivity index, ratio of CC50 for human Caco-2 cells infected with SARS-COV-2 to IC50 of SARS-COV 2 infected in human Caco-2 cells; format: toxicity, cell-based; settings: read-out: Selectivity Index
[10] = test system: A549; assay: Cytotoxicity against human A549 cells assessed as reduction in cell viability measured after 24 hrs by MTT assay; format: cell-based; settings: a549, 24 h
[11] = test system: Influenza A virus; assay: as §2, with “treated” for “pretreated”, “1 hr during viral absorption” for “2 hrs”; format: functional; settings: A/Puerto Rico/8/1934(H1N1); method in brief: as §3
[12] = test system: Influenza A virus; assay: Antiviral activity against Influenza A virus (A/California/04/2009(H1N1)) infected in human A549 cells assessed as reduction in viral protein expression at 20 uM treated for 2 to 6 hrs post infection and measured following infection of MDCK cells with supernatant for 24 hrs by time-of-addition assay; format: functional, organism-based; settings: time 2-6 hrs
[13] = test system: dengue virus type 2; assay: Antiviral activity against Dengue virus serotype 2 New Guinea C infected in pre-seeded Huh-7 cells assessed as inhibition of viral replication incubated for 72 hrs by immunodetection based direct yield reduction assay; format: functional, organism-based; settings: huh-7
[14] = biological target: Abl (Tyrosine-protein kinase ABL1) (Homo sapiens, UniProt P00519); assay: Inhibition of human recombinant N terminal His6 tagged Abl (27 to end residue) assessed as residual activity at 5 uM using KKGEAIYAADFA-NH2 as a substrate in the presence of NP-40 incubated for 10 mins by scintillation counting analysis relative to control; settings: probe KKGEAIYAADFA-NH2, read-out: Activity
Method in brief: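 Compounds at fixed 5 μM; 10–50 ng kinase, substrate and NP-40/BSA per supplementary table, 10 μL at 30 °C for 10 min in low-binding tubes. Reactions spotted on filter, dried, scintillation counted. Mean ± SD of two independent experiments.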

[15] = Inhibition of Dengue virus 2 […] RNA dependent RNA polymerase incubated for 10 mins by picogreen staining based fluorescent analysis (Rvb= 0.27+/-0.03 uM); set-up: species or system dengue virus type 2
[16] = test system: Influenza A virus; assay: Antiviral activity against Influenza A Puerto Rico/8/34/H1N1 infected in human A549 cells assessed as reduction in viral protein expression at 20 uM treated for 24 hrs pdp viral adsorption followed by staining with anti-Flu antibody observed at 24 hrs post infection by In-cell western assay; format: functional, organism-based; settings: A/Puerto Rico/8/1934(H1N1)
[17] = test system: SARS-CoV-2; assay: Antiviral activity against SARS-COV 2 infected in human Caco-2 cells assessed as inhibition of viral replication at MOI of 0.01 and incubated after 2 hrs post infection for 48 hrs by immunodetection assay; format: functional, organism-based; settings: Severe acute respiratory syndrome coronavirus 2, Caco-2
[18] = test system: Zika virus; assay: Antiviral activity against Zika virus H/PF/2013 infected in pre-seeded Huh-7 cells assessed as inhibition of viral replication incubated for 72 hrs by immunodetection based secondary yield reduction assay; format: functional, organism-based; settings: H/PF/2013, Huh-7, 72 h
[19] = Toxicity in human A549 cells assessed as effect on host cell membrane; format: cell-based
[20] = test system: SARS-CoV-2; assay: Antiviral activity against SARS-COV 2 infected in human Calu-3 cells assessed as inhibition of viral replication at MOI of 0.01 followed by removal of test compound after cell virus adsorption incubated for 72 hrs by ENTRY-DYRA method; format: functional, organism-based; settings: Severe acute respiratory syndrome coronavirus 2, Calu-3, 72 h
[21] = Cytotoxicity against human Huh-7 cells assessed as reduction in cell viability by Celltiter-Glo luminescent cell viability assay; format: cell-based; settings: Huh-7 cells
Method in brief: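 Compound-exposed cells assessed by CellTiter-Glo luminescence versus DMSO control; CC50 from dose-response.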

[22] = test system: Influenza A virus; assay: as §1, with “Influenza A virus (A/parrot/Ulster/73(H7N1))” for “Influenza A/California/04/2009H1N1”, “for 1” for “for 24”, “hr during” for “hr pdp”; format: functional, organism-based
[23] = test system: Influenza A virus; assay: Antiviral activity against Influenza A Puerto Rico/8/34/H1N1 infected in human A549 cells assessed as inhibition of hemagglutinin expression at 20 uM treated 2 to 6 hrs post infection for 24 hrs followed by infection in fresh monolayer of MDCK cells with supernatant for 24 hrs by time-of-addition assay; format: functional, organism-based; settings: A/Puerto Rico/8/1934(H1N1), time 2-6 hrs

Sequence of PIK3CA (Phosphatidylinositol 4,5-bisphosphate 3-kinase catalytic subunit alpha isoform) (P42336 whole entry, canonical isoform): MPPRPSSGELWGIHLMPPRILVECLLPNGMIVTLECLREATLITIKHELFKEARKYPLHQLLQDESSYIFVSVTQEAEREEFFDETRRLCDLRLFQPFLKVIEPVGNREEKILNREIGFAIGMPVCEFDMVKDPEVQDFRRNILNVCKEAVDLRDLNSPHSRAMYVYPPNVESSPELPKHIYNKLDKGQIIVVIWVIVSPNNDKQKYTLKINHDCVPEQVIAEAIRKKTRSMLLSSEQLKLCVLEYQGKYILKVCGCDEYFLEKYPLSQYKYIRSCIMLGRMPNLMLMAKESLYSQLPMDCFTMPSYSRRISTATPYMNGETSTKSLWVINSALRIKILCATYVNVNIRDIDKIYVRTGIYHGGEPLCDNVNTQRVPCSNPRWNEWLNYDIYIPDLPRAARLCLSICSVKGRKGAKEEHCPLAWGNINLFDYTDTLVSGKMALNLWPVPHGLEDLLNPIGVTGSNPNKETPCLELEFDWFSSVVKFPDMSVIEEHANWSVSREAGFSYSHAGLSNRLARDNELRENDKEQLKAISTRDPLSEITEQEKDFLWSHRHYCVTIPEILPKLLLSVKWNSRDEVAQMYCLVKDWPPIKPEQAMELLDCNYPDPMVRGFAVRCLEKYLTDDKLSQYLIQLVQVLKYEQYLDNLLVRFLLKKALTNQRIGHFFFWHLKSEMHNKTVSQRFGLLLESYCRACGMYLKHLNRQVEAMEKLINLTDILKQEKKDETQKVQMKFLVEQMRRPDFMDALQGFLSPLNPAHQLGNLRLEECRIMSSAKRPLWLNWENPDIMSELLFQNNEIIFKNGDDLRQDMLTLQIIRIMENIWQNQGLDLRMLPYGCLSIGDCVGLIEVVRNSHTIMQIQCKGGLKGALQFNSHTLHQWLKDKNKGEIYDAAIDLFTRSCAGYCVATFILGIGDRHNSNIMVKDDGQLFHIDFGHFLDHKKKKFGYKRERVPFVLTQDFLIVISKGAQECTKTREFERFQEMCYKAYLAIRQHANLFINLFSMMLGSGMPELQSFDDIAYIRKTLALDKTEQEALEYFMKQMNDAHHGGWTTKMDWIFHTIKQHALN
Sequence of Abl (Tyrosine-protein kinase ABL1) (P00519 whole entry): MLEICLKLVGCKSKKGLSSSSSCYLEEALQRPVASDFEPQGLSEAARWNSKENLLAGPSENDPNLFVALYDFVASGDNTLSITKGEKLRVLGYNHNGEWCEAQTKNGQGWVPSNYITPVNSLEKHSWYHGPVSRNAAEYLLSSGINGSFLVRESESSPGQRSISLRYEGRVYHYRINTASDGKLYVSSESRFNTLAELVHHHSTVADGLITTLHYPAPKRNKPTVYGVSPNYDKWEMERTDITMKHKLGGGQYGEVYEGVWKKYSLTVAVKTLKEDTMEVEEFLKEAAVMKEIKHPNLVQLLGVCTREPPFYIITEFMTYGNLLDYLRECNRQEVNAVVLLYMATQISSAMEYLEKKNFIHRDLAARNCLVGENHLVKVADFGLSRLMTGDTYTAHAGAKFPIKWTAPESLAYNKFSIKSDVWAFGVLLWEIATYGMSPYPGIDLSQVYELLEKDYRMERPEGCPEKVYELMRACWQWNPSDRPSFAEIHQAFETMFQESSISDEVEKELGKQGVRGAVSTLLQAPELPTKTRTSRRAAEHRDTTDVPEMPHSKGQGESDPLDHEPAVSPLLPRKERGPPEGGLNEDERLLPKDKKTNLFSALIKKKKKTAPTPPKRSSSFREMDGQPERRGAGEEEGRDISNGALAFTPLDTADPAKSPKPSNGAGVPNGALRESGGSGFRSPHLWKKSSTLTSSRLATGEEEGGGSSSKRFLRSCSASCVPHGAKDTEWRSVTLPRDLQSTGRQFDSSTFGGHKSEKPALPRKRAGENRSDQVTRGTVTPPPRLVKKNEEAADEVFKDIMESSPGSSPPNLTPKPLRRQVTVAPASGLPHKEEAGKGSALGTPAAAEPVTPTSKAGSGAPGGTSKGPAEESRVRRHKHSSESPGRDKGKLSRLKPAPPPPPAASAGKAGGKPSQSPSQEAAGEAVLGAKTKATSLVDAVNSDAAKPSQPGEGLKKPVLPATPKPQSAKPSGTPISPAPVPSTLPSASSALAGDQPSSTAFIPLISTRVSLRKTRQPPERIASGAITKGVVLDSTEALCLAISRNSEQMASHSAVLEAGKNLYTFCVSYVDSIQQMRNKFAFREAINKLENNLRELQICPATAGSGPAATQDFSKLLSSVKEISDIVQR

In the case of `FC(F)(F)c1cccc(Nc2nc(NCCOc3ccccc3)nc3[nH]cnc23)c1`, the Activity [1] was “Active”, the IC50 [2] was “Not Active” and the inhibition [3] was “inactive”. It also gave a pIC50 [4] of 5.41, a selectivity ratio [5] of 11 and a pIC50 [6] of 5.28. It also gave an activity at 10 min, 5 µM [7] of 66%, a pIC50 [8] of 4.27 and a selectivity ratio [9] of 14. The CC50 [10] was 106 µM, the inhibition at 20 µM [11] was 50% and the Activity [12] was “Active”. For the same molecule, the IC50 [13] was “Not Active”, the activity at 10 min, 5 µM [14] was 70% and the pIC50 [15] was 4.68. The Activity [16] was “Active”, the pIC50 [17] was 5.23 and the pIC50 [18] was 5.96. For the same molecule, the Activity [19] was “Toxic”, the pIC50 [20] was 5.72 and the CC50 [21] was 200 µM. The Activity [22] was “Active” and the Activity [23] was “inactive”.
